ChEMBL document CHEMBL2413035, “Synthesis and biological activity of benzo-fused 7-deazaadenosine analogues. 5- and 6-substituted 4-amino- or 4-alkylpyrimido[4,5-b]indole ribonucleosides” (Bioorg Med Chem, 2013)
Activity calls are given as the source filed them. The rule behind the calls is not given here.

How the values were obtained:
HL-60 = assay: Cytotoxicity against human HL60 cells after 3 days by XTT assay; type: functional, cell-based; details: for IC50: HL-60, 72 h
In short: (§1)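 ATCC lines HL60, HeLa S3, CCRF-CEM and HepG2 exposed to compound for 3 days. Viability read by metabolic XTT tetrazolium reduction.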

HeLa S3 = assay: (§2) Cytotoxicity against human HeLaS3 cells after 3 days by XTT assay; type: functional, cell-based; in short: as §1
CCRF-CEM = assay: Cytotoxicity against human CCRF-CEM cells after 3 days by XTT assay; type: functional, cell-based; details: for IC50: 72 h; in short: as §1
HepG2 = assay: Cytotoxicity against human HepG2 cells after 3 days by XTT assay; type: functional, cell-based; details: for IC50: HepG2, 72 h; in short: as §1
dengue virus type 2 = assay: Antiviral activity against Dengue virus 2 infected in Vero cells after 3 days by fluorescence microscopy; type: functional, organism-based; details: 72 h
In short: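 Vero cells, 20,000/well, seeded the day before in DMEM with L-glutamine, 2% FBS and penicillin/streptomycin. Two-fold serial compound dilutions added in triplicate; DENV-2 added 1 h later at MOI 0.3 IU/cell. Incubated 3 days at 37 °C, 5% CO2. Cells fixed and permeabilized, then stained with DENV-2-specific antibody and Cy3 anti-mouse IgG. Imaged by fluorescence microscopy; EC50 by nonlinear regression.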

Hepatitis C virus [1] = assay: Antiviral activity against HCV 1B infected in […] cells; type: functional, organism-based, Hepacivirus hominis; details: genotype 1b
[2] = Cytotoxicity against human […] cells infected with HCV 2A; type: cell-based
Hepatitis C virus [3] = assay: Antiviral activity against HCV 1A infected in […] cells; type: functional, organism-based, Hepacivirus hominis; details: subtype 1a
Hepatitis C virus [4] = assay: Antiviral activity against HCV 2A infected in […] cells; type: functional, organism-based, Hepacivirus hominis; details: genotype 2a
[5] = Cytotoxicity against human […] cells infected with HCV 1A; type: cell-based
[6] = Selectivity index, ratio of CC50 for african green monkey Vero cells to EC50 for Dengue virus 2 infected in Vero cells; type: toxicity, cell-based; details: read-out: Ratio CC50/EC50
[7] = Cytotoxicity against human […] cells infected with HCV 1B; type: cell-based
[8] = Cytotoxicity against african green monkey Vero cells after 48 hrs by XTT assay; type: cell-based; details: chlorocebus sabaeus
In short: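 Vero monolayers incubated with serial compound dilutions for 48 h. XTT added for 4 h, and formazan quantified spectrophotometrically. CC50, the 50% cytotoxic concentration, derived by nonlinear regression.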

[9] = as §2; type: functional, cell-based; details: HeLa S3, 72 h; in short: as §1

| EC50 (dengue virus type 2) | EC50 (Hepatitis C virus [1]) | EC50 (Hepatitis C virus [3]) | EC50 (Hepatitis C virus [4]) | SMILES | Activity (HL-60) | Activity (HeLa S3) | Activity (CCRF-CEM) | Activity (HepG2) | CC50 [2] | CC50 [5] | selectivity ratio [6] | CC50 [7] | CC50 at 48 h [8] | IC50 (HL-60) | IC50 [9] | IC50 (CCRF-CEM) | IC50 (HepG2) |
| --- | --- | --- | --- | --- | --- | --- | --- | --- | --- | --- | --- | --- | --- | --- | --- | --- | --- |
| – | – | – | – | Nc1ncnc2c1c1cc(Cl)ccc1n2[C@@H]1O[C@H](CO)[C@@H](O)[C@H]1O | inactive | inactive | inactive | inactive | – | – | – | – | – | – | – | – | – |
| – | – | – | – | Nc1ncnc2c1c1c(-c3ccco3)cccc1n2[C@@H]1O[C@H](CO)[C@@H](O)[C@H]1O | inactive | inactive | inactive | inactive | – | – | – | – | – | – | – | – | – |
| – | – | – | – | Nc1ncnc2c1c1c(-c3ccsc3)cccc1n2[C@@H]1O[C@H](CO)[C@@H](O)[C@H]1O | inactive | inactive | inactive | inactive | – | – | – | – | – | – | – | – | – |
| 18.8 µM | 7.38 µM | 10.1 µM | 13.8 µM | Nc1ncnc2c1c1cc(-c3ccsc3)ccc1n2[C@@H]1O[C@H](CO)[C@@H](O)[C@H]1O | inactive | inactive | inactive | inactive | 30.2 µM | 17.3 µM | 2.5 | 25.6 µM | 46.3 µM | – | – | – | – |
| – | 8.75 µM | 10 µM | 24.9 µM | Nc1ncnc2c1c1cc(-c3cccs3)ccc1n2[C@@H]1O[C@H](CO)[C@@H](O)[C@H]1O | inactive | inactive | inactive | inactive | > 44 µM | 18.1 µM | – | > 44 µM | – | – | – | – | – |
| 15.4 µM | 4.83 µM | 6.13 µM | 8.77 µM | Nc1ncnc2c1c1cc(-c3cc4ccccc4o3)ccc1n2[C@@H]1O[C@H](CO)[C@@H](O)[C@H]1O | – | – | – | – | 18 µM | 14.5 µM | > 6.5 | 28 µM | > 100 µM | 87 µM | 93 µM | 32 µM | 60 µM |
| – | 7.07 µM | 21.3 µM | > 44 µM | CN(C)c1ncnc2c1c1ccccc1n2[C@@H]1O[C@H](CO)[C@@H](O)[C@H]1O | inactive | inactive | inactive | inactive | > 44 µM | > 44 µM | – | > 44 µM | – | – | – | – | – |
| – | – | – | – | Nc1ncnc2c1c1cc(-c3ccco3)ccc1n2[C@@H]1O[C@H](CO)[C@@H](O)[C@H]1O | inactive | inactive | inactive | inactive | – | – | – | – | – | – | – | – | – |
| – | 0.34 µM | 0.56 µM | > 44 µM | Cc1ncnc2c1c1ccccc1n2[C@@H]1O[C@H](CO)[C@@H](O)[C@H]1O | – | – | – | – | > 44 µM | > 44 µM | – | > 44 µM | – | 54 µM | 11 µM | 82 µM | 15 µM |
| – | – | – | – | OC[C@H]1O[C@@H](n2c3ccccc3c3c(C4CC4)ncnc32)[C@H](O)[C@@H]1O | inactive | inactive | inactive | inactive | – | – | – | – | – | – | – | – | – |
| 0.85 µM | 0.32 µM | 0.53 µM | 1.28 µM | Nc1ncnc2c1c1c(Cl)cccc1n2[C@@H]1O[C@H](CO)[C@@H](O)[C@H]1O | – | – | – | – | 1.66 µM | 1.16 µM | 1.3 | 1.71 µM | 1.14 µM | 17 µM | 21 µM | 12 µM | 21 µM |
| – | – | – | – | Nc1ncnc2c1c1cc(-c3ccccc3)ccc1n2[C@@H]1O[C@H](CO)[C@@H](O)[C@H]1O | inactive | inactive | inactive | inactive | – | – | – | – | – | – | – | – | – |
| – | – | – | – | C[n+]1cnc2c(c1N)c1ccccc1n2[C@@H]1O[C@H](CO)[C@@H](O)[C@H]1O | inactive | inactive | inactive | inactive | – | – | – | – | – | – | – | – | – |
| 39.6 µM | 11.1 µM | 30.6 µM | > 44 µM | Nc1ncnc2c1c1ccccc1n2[C@@H]1O[C@H](CO)[C@@H](O)[C@H]1O | inactive | inactive | inactive | inactive | > 44 µM | > 44 µM | 1.1 | > 44 µM | 43.5 µM | – | – | – | – |
| 14.8 µM | 8.81 µM | > 44 µM | > 44 µM | CCCCc1cccc2c1c1c(N)ncnc1n2[C@@H]1O[C@H](CO)[C@@H](O)[C@H]1O | inactive | inactive | inactive | inactive | > 44 µM | > 44 µM | 4.3 | > 44 µM | 62.9 µM | – | – | – | – |
| – | – | – | – | Nc1ncnc2c1c1c(-c3ccccc3)cccc1n2[C@@H]1O[C@H](CO)[C@@H](O)[C@H]1O | inactive | inactive | inactive | inactive | – | – | – | – | – | – | – | – | – |
| – | – | – | – | Nc1ncnc2c1c1cc(-c3ccoc3)ccc1n2[C@@H]1O[C@H](CO)[C@@H](O)[C@H]1O | inactive | inactive | inactive | inactive | – | – | – | – | – | – | – | – | – |
